Here are results for 34 compounds from ChEMBL document CHEMBL1134782, “Synthesis of 1-benzyl-3-(5'-hydroxymethyl-2'-furyl)indazole analogues as novel antiplatelet agents” (J Med Chem, 2001).

In test [1] the target is T1, Soluble guanylate cyclase (Homo sapiens) (UniProt Q02153+O75343+P33402+Q02108). In words: sGC activation was determined in the presence of [alpha-32P]GTP at a concentration of 82 uM. It is filed as protein-complex assay. In short, it runs like this: (§1)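 Soluble guanylate cyclase source was the supernatant fraction of platelet homogenate. It was incubated with [α-32P]GTP and 82 μM test compound at 37 °C for 10 min. Activity was expressed as pmol cGMP/min/mg protein.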

A short description of test [2]: Inhibition of platelet aggregation induced by thrombin (0.1 unit/ml). It is filed as functional. The essentials: (§2)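 Platelets were preincubated with test compound at 37 °C for 1 min. Values are mean ± SE from three to six separations. Aspirin served as positive control.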
Test [3] addresses T2, cGMP-specific 3',5'-cyclic phosphodiesterase (Homo sapiens, UniProt O76074). As to the kind of experiment: (§3) Inhibition of PDE5 from platelets. In short, it runs like this: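 PDE activity fraction incubated with [3H]cGMP as substrate and a range of test-compound concentrations at 37 °C for 10 min. IBMX served as positive control.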
Test [4] can be described thus: Inhibition of platelet aggregation induced by PAF (2 ng/mL). It is filed as functional. The essentials: as §2
The nature of test [5]: Inhibition of platelet aggregation induced by AA (100 uM). In kind it is functional. The essentials: as §2
Test [6] is described as follows: Inhibition of platelet aggregation induced by Collagen (10 uM). It is filed as functional. The following applies: in the assay text read “10 ug/mL” for “10 uM”. The essentials:
as §2

Test [7] is described as follows: inhibition of platelet aggregation induced by PAF (2 ng/mL). It is filed as functional. The essentials:
as §2

A short description of test [8]: Inhibition of platelet aggregation induced by Collagen (10 ug/mL).
Test [9] has as its target T2, cGMP-specific 3',5'-cyclic phosphodiesterase. The description is as §3. The essentials:
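PDE activity fraction incubated with [3H]cGMP as substrate and a range of test-compound concentrations at 37 °C for 10 min. […] IBMX served as positive control.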
The source holds these as a separate data set.

In test [10] the target is T1, Soluble guanylate cyclase (Homo sapiens). As to the kind of experiment: […] was determined in the presence of [alpha-32P]GTP at a concentration of 82 uM. It is filed as protein-complex assay. The essentials:
as §1

For `OCc1ccc(-c2nn(-c3ccccc3)c3ccccc23)o1`, the Activity (pM of cGMP (min)-1 (mg of protein)-1) in [1] amounted to 27.8. In addition, the IC50 in [2] worked out at 158 µM; in [3] it was 36.3 µM; in [4], 145 µM; in test [5], 17.9 µM; in test [6], 13.7 µM.

Take `O=C(O)c1ccc(-c2nn(Cc3ccccc3)c3ccccc23)cc1`: the half-maximal inhibitory concentration (IC50) in [2] is more than 270 µM; in test [5] it was 130 µM; in [7], 179 µM; in test [6], 156 µM.

Take `COCc1ccc(-c2nn(Cc3ccccc3)c3cc(C)ccc23)o1`: the Activity (pM of cGMP (min)-1 (mg of protein)-1) in [1] came to 22.1. For the same compound, the IC50 came to 126 µM in [2], 76.3 µM in test [4], 32.4 µM in test [5] and 59.3 µM in [6].

With `O=C(O)c1cccc(-c2nn(Cc3ccccc3)c3ccccc23)c1`, the 50% inhibitory concentration (IC50) was more than 270 µM in test [2], 156 µM in test [5], 235 µM in [7] and 148 µM in test [6].

`OCc1cccc(-c2nn(Cc3ccccc3)c3ccccc23)c1`: the concentration for half-maximal inhibition (IC50) is more than 270 µM in test [2], 174 µM in [4], 51.3 µM in test [5] and 98.1 µM in test [6].

With `CCOC(=O)c1ccc(-c2nn(Cc3ccccc3)c3ccccc23)cc1`, the half-maximal inhibitory concentration (IC50) in [2] amounted to 29.3 µM; in test [4], 164 µM; in test [5], 184 µM; in test [6], 212 µM.

In the case of `OCc1ccc(-c2nn(Cc3ccccc3)c3ccccc23)cc1`, the IC50 in test [2] came to 193 µM; in [5], 101 µM; in test [7] it was 143 µM; in [6] it was 123 µM.

As to `Cc1ccc2c(-c3ccc(C(=O)O)o3)nn(Cc3ccccc3)c2c1`, the IC50 is more than 270 µM in [2], 150 µM in test [5], more than 270 µM in test [7] and 182 µM in test [6].

Regarding `COCc1ccc(-c2nn(Cc3ccccc3)c3cc(F)ccc23)o1`, the Activity (pM of cGMP (min)-1 (mg of protein)-1) in test [1] came to 41.8. The IC50 in [2] worked out at 116 µM; in [3], 3.9 µM; in [4], 109 µM; in test [5], 45.9 µM; in test [6], 64.1 µM.

On to `OCc1ccc(-c2nn(Cc3ccccc3)c3ccccc23)o1`, for which the Activity (pM of cGMP (min)-1 (mg of protein)-1) in test [1] was 44.6. Moreover, the IC50 was found to be 173 µM in test [2]; 31.9 µM in [3]; 87.3 µM in [4]; 54.3 µM in test [5]; 53.8 µM in test [6].

Turning to `COc1ccc2c(-c3ccc(C(=O)O)o3)nn(Cc3ccccc3)c2c1`, the half-maximal inhibitory concentration (IC50) in test [2] is more than 270 µM; in test [5], 150 µM; in test [7], more than 270 µM; in [6], 140 µM.

Take `Cc1ccc2c(-c3ccc(CO)o3)nn(Cc3ccccc3)c2c1`: in test [1], the Activity (pM of cGMP (min)-1 (mg of protein)-1) was 35.1. Further, the IC50 turned out to be 147 µM in test [2]; 8.4 µM in [3]; 72 µM in test [4]; 49.4 µM in test [5]; 45.9 µM in [6].

`COC(=O)c1ccc(-c2nn(Cc3ccccc3)c3cc(C)ccc23)o1`: the IC50 was more than 270 µM in test [2], more than 270 µM in test [4], 64.2 µM in [5] and 78.3 µM in [6].

Turning to `O=C(O)c1ccc(-c2nn(Cc3ccccc3)c3ccccc23)o1`, the concentration for half-maximal inhibition (IC50) in test [2] is more than 270 µM; in [4] it was more than 270 µM; in test [5], 83.7 µM; in [6], 75.5 µM.

In the case of `CCOC(=O)c1cccc(-c2nn(Cc3ccccc3)c3ccccc23)c1`, the half-maximal inhibitory concentration (IC50) is more than 270 µM in [2], 125 µM in test [5], more than 270 µM in test [7] and 144 µM in test [6].

With `COc1ccc2c(-c3ccc(CO)o3)nn(Cc3ccccc3)c2c1`, the Activity (pM of cGMP (min)-1 (mg of protein)-1) in test [1] amounted to 39.9. For the same compound, the 50% inhibitory concentration (IC50) in test [2] stood at 168 µM; in [4], 89.2 µM; in [5], 49.7 µM; in test [6], 46.7 µM.

With `COC(=O)c1ccc(-c2nn(Cc3ccccc3)c3cc(F)ccc23)o1`, the half-inhibitory concentration (IC50) in [2] is more than 270 µM; in test [4], 149 µM; in [8] it was 101 µM; in test [5] it was 94 µM.

Turning to `OCc1ccc(-c2nn(Cc3ccccc3)c3cc4c(cc23)OCO4)o1`, the IC50 stood at 239 µM in [2], 164 µM in [4], 105 µM in test [8] and 96.6 µM in [5].

On to `CC(C)Cn1c(=O)n(C)c(=O)c2[nH]cnc21` [ISOBUTYLMETHYLXANTHINE], for which the IC50 in test [9] is 63 µM.

For `COC(=O)c1ccc(-c2nn(Cc3ccccc3)c3cc4c(cc23)OCO4)o1`, the IC50 was found to be 260 µM in test [2], 136 µM in test [5], 254 µM in [7] and 168 µM in test [6].

Take `CCN(CC)Cc1ccc(-c2nn(Cc3ccccc3)c3ccccc23)o1`: in test [1], the Activity (pM of cGMP (min)-1 (mg of protein)-1) amounted to 17.9. Besides, the concentration for half-maximal inhibition (IC50) is 102 µM in test [2]; 63 µM in test [3]; 55.9 µM in test [4]; 55.7 µM in test [5]; 50.4 µM in test [6].

Regarding `O=C(O)c1ccc(-c2nn(Cc3ccccc3)c3cc(F)ccc23)o1`, the IC50 in [2] is more than 270 µM; in [5], 119 µM; in test [7], more than 270 µM; in test [6], 180 µM.

As for `O=C(O)c1ccc(-c2nn(Cc3ccccc3)c3cc4c(cc23)OCO4)o1`, the half-inhibitory concentration (IC50) in test [2] was more than 270 µM; in test [5] it was 148 µM; in [7], more than 270 µM; in test [6] it was 150 µM.

For `Cc1ccc(-c2nn(Cc3ccccc3)c3ccccc23)o1`, the IC50 in test [2] was found to be 39.4 µM; in test [3], 22.3 µM; in [5], 47.3 µM; in test [7], 39.6 µM; in test [6], 27.5 µM. Further, the Activity (pM of cGMP (min)-1 (mg of protein)-1) in test [10] was determined as 30.9.

With `COCc1ccc(-c2nn(Cc3ccccc3)c3cc4c(cc23)OCO4)o1`, the half-maximal inhibitory concentration (IC50) in test [2] is more than 270 µM; in [5] it was 102 µM; in [7], 196 µM; in [6] it was 113 µM.

Take `CC(=O)Oc1ccccc1C(=O)O` [ASPIRIN]: the IC50 in test [2] is more than 270 µM; in [4], more than 270 µM; in [5], 20 µM; in test [6] it was more than 270 µM.

As for `COC(=O)c1ccc(-c2nn(Cc3ccccc3)c3ccccc23)o1`, the IC50 in test [2] is more than 270 µM; in [4], more than 270 µM; in test [5] it was 81.1 µM; in [6] it was 162 µM.

As to `OCc1ccc(-c2[nH]nc3ccccc23)o1`, the IC50 in [2] is more than 270 µM; in test [5] it was 101 µM; in test [7] it was more than 270 µM; in test [6], more than 270 µM.

As for `COC(=O)c1ccc(-c2nn(-c3ccccc3)c3ccccc23)o1`, the half-maximal inhibitory concentration (IC50) is more than 270 µM in test [2], more than 270 µM in test [4], 10.6 µM in test [5] and 18.2 µM in test [6].

In the case of `COCc1ccc(-c2nn(Cc3ccccc3)c3cc(OC)ccc23)o1`, the IC50 in [2] stood at 256 µM; in test [5], 108 µM; in test [7], 177 µM; in test [6], 115 µM.

Take `OCc1ccc(-c2nn(Cc3ccccc3)c3cc(F)ccc23)o1`: in [1], the Activity (pM of cGMP (min)-1 (mg of protein)-1) was 37.2. In addition, the IC50 in test [2] came out at 217 µM; in test [3], 14 µM; in [4], 53.4 µM; in test [5], 21.7 µM; in [6] it was 25.2 µM.

Take `COCc1ccc(-c2nn(Cc3ccccc3)c3ccccc23)o1`: the Activity (pM of cGMP (min)-1 (mg of protein)-1) in test [1] came to 32. Besides, the IC50 in test [2] turned out to be 143 µM; in test [3], 13.8 µM; in test [4], 25.5 µM; in test [5], 8.2 µM; in test [6] it was 6.6 µM.

Turning to `COC(=O)c1ccc(-c2nn(Cc3ccccc3)c3cc(OC)ccc23)o1`, the IC50 in test [2] was more than 270 µM; in [4], more than 270 µM; in test [5] it was 92.3 µM; in test [6], 157 µM.

Regarding `O=C(O)c1ccc(-c2nn(-c3ccccc3)c3ccccc23)o1`, the IC50 in test [2], in test [5], in test [7] and in test [6] was more than 270 µM each time.
